Laboratory results published in ChEMBL document CHEMBL1124245, “Investigation of the structural parameters involved in the mu and delta opioid receptor discrimination of linear enkephalin-related peptides” (J Med Chem, 1988).
Numbered stars: 1 amine (or outer) side, 2 acyl side, 3 side chain; on linkers, the order of the positions; unused ones are H or OH. Square brackets hold non-standard residues; d marks the D form. Peptide text beside a SMILES is read from it. X1 = CC[C@H](O)[C@H](N[*:1])C(=O)[*:2]; azaGly = NNC(=O)O

Legend:
[1] = biological target: T1, Delta-type opioid receptor (Rattus norvegicus, UniProt P33533); assay: Inhibition of [3H]DSLET binding to delta 1 opioid receptors in rat brain membranes; assay type: cell membranes
Mu-type opioid receptor [2] = biological target: Mu-type opioid receptor (Rattus norvegicus, UniProt P33535); assay: Inhibition of [3H]DAGO binding to mu 1 opioid receptor in rat brain membranes; assay type: cell membranes
How it was run: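 Rat brain membranes, 0.6–0.7 mg protein, in 50 mM Tris-HCl pH 7.4 with 1 nM [3H]DAGO. Incubated 40 min at 35 °C, then filtered and washed with cold buffer. Bound radioactivity counted by scintillation. Nonspecific binding taken with 10 µM levorphanol, triplicates. Nine unlabeled-ligand concentrations, Hill-plot fit, Ki by Cheng-Prusoff. Three to six independent determinations.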

[3] = biological target: Opioid receptors; mu & delta (Homo sapiens, UniProt P41143+P35372); assay: Inhibition of electrically evoked contraction of guinea pig ileum (myenteric plexus;longitudinal muscle)[agonist action at mu 1 opioid receptors) and inhibition of electrically evoked contraction of mouse vas deferens (agonist action at delta 1 opioid receptor); assay type: functional, tissue-based
Mu-type opioid receptor [4] = biological target: Mu-type opioid receptor (Cavia porcellus, UniProt P97266); assay: Inhibition of electrically evoked contraction of guinea pig ileum (myenteric plexus:longitudinal muscle preparation) by agonist action at mu 1 opioid receptors; assay type: functional, tissue-based
How it was run: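 Electrically stimulated guinea pig ileum twitch. IC50 for half-maximal inhibition taken from six to eight log dose-response curves, six concentrations each. [Met]enkephalin IC50 measured on the same preparation. Agonist IC50 multiplied by the mean [Met]enkephalin IC50 divided by that assay's [Met]enkephalin IC50.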

Mus musculus [5] = organism: Mus musculus; assay: Inhibitory activity before protection from beta-CNS-induced inactivation in MVD; assay type: functional
Mus musculus [6] = assay: Analgesic potency in mice after icv injection and 10 min before exposing to hot plate; assay type: functional
How it was run: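 Albino mice, 24–28 g, given drug icv by hand (10 µL, modified 30-gauge needle). Jump latency timed on a 55 ± 0.2 °C hot plate 10 min later, experimenter blind. Cut-off 180 s = 100% analgesia. Percent analgesia = (Tt−Tc)/(180 s−Tc). 10 mice per point. AD50 and 95% confidence limits by Litchfield–Wilcoxon.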

[7] = biological target: T1, Delta-type opioid receptor; assay: Ability to inhibit the binding of [3H]DSLET to Opioid receptor delta 1 in rat brain membranes; assay type: cell membranes
Mus musculus [8] = organism: Mus musculus; assay: Inhibitory activity after protection from beta-CNS-induced inactivation in MVD; assay type: functional

T1 sequence (P33533 whole entry): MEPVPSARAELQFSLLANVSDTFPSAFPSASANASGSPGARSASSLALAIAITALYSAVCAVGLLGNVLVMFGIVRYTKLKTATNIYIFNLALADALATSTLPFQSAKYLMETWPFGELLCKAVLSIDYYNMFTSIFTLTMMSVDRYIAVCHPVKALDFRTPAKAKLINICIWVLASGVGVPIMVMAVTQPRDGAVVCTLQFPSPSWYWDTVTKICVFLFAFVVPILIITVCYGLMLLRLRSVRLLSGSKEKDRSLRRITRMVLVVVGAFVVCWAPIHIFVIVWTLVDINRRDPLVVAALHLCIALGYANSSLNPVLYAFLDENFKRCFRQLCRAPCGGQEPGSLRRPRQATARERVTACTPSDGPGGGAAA
Chain of Mu-type opioid receptor (Rattus norvegicus, UniProt P33535) (P33535 whole entry): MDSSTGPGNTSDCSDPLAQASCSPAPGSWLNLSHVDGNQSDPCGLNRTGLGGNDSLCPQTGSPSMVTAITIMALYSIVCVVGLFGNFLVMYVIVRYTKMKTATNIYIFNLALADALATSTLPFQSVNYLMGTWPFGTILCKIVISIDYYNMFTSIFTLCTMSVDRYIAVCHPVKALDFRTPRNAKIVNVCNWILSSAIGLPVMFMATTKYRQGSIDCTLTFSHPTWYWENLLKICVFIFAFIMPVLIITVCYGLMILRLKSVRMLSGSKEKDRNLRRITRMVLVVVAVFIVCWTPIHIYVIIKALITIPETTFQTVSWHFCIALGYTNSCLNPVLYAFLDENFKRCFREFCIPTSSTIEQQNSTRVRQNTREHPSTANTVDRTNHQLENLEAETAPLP
Chain of Mu-type opioid receptor (Cavia porcellus, UniProt P97266) (P97266 whole entry): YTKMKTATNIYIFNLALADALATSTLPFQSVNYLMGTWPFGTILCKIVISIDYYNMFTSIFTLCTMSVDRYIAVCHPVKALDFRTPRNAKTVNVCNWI

SMILES	Ki [1] [nM]	Ki (Mu-type opioid receptor [2]) [nM]	IC50 [3]	IC50 (Mu-type opioid receptor [4]) [nM]	IC50 (Mus musculus [5]; Mus musculus) [nM]	dose (Mus musculus [6]) [pmol/mouse]	Ki [7] [nM]	IC50 (Mus musculus [8]; Mus musculus) [nM]	IC50 (Mus musculus [5]) [nM]	IC50 (Mus musculus [8]) [nM]
CC(C)C[C@@H](C(=O)NCCO)N(C)C(=O)CNC(=O)[C@@H](C)NC(=O)[C@@H](N)Cc1ccc(O)cc1	3810	116	3180 nM	379	–	–	–	–	–	–
CC[C@H](O)[C@H](NC(=O)[C@@H](N)Cc1ccc(O)cc1)C(=O)NCC(=O)N[C@@H](Cc1ccccc1)C(=O)N[C@@H](CC(C)C)C(=O)N[C@H](C(=O)O)[C@@H](C)O (H-Y[X1]GFLT-OH)	2.2	16	0.05 nM	21.3	–	–	–	–	–	–
CC(C)C[C@H](NC(=O)[C@H](Cc1ccccc1)NC(=O)CNC(=O)[C@H](NC(=O)[C@@H](N)Cc1ccc(O)cc1)[C@H](C)O)C(=O)N[C@@H](CO)C(=O)O	4.18	41.9	0.25 nM	99	–	–	–	–	–	–
CCN(C(=O)CNC(=O)[C@@H](C)NC(=O)[C@@H](N)Cc1ccc(O)cc1)C(C)CC(C)C (stereo partly specified)	3450	35.5	1800 nM	216	–	–	–	–	–	–
C[C@@H](NC(=O)[C@@H](N)Cc1ccc(O)cc1)C(=O)NCC(=O)N(C)[C@@H](Cc1ccccc1)C(=O)NCCO [DAMGO]	–	–	–	11.5	100	1	700	2400	–	–
CC(C)CC(C)NC(=O)CNC(=O)C(C)(C)NC(=O)[C@@H](N)Cc1ccc(O)cc1 (stereo partly specified)	6880	171	4720 nM	1850	–	–	–	–	–	–
CC(C)C[C@@H](NC(=O)[C@H](Cc1ccccc1)NC(=O)CNC(=O)[C@@H](C)NC(=O)[C@@H](N)Cc1ccc(O)cc1)C(=O)O [DADLE]	–	–	–	–	–	12	–	–	–	–
CC(C)C[C@H](NC(=O)[C@H](Cc1ccccc1)NC(=O)CNC(=O)[C@@H](CO)NC(=O)[C@@H](N)Cc1ccc(O)cc1)C(=O)N[C@H](C(=O)O)[C@@H](C)O	4.8	–	–	406	0.38	130	–	0.65	–	–
CC(C)CC(C)NC(=O)CNC(=O)[C@H](C)NC(=O)[C@@H](N)Cc1ccc(O)cc1 (stereo partly specified)	–	–	>= 50000 nM	≥ 50000	–	–	–	–	–	–
CC(C)C[C@H](NC(=O)[C@H](Cc1ccccc1)NC(=O)CNC(=O)[C@H](NC(=O)[C@@H](N)Cc1ccc(O)cc1)[C@H](C)O)C(=O)N1C[C@H](O)C[C@H]1C(=O)O	7.6	43.8	1.1 nM	88	–	252	–	–	–	–
CC(C)C[C@H](NC(=O)[C@H](Cc1ccccc1)NC(=O)CNC(=O)[C@H](NC(=O)[C@@H](N)Cc1ccc(O)cc1)[C@H](C)O)C(=O)N[C@H](C(=O)O)[C@@H](C)O [listing 1 of 2 here]	–	25.3	0.15 nM	460	–	–	–	–	0.13	0.22
CC(C)C[C@H](NC(=O)[C@H](Cc1ccccc1)NC(=O)CNC(=O)[C@H](NC(=O)[C@@H](N)Cc1ccc(O)cc1)[C@H](C)O)C(=O)N[C@H](C(=O)O)[C@@H](C)O [listing 2 of 2 here]	–	–	–	–	–	50	–	–	–	–
CC(C)C[C@@H](C(=O)N[C@H](C(=O)O)[C@@H](C)O)N(C)C(=O)[C@H](Cc1ccccc1)NC(=O)CNC(=O)[C@H](NC(=O)[C@@H](N)Cc1ccc(O)cc1)[C@H](C)O	30.7	157	1.33 nM	224	–	–	–	–	–	–
CSCC[C@@H](NC(=O)[C@@H](N)Cc1ccc(O)cc1)C(=O)NCC(=O)NCCC(C)C	600	15	733 nM	154	–	–	–	–	–	–
CC(C)C[C@H](NC(=O)[C@H](Cc1ccccc1)NC(=O)CNC(=O)NNC(=O)[C@@H](N)Cc1ccc(O)cc1)C(=O)N[C@H](C(=O)O)[C@@H](C)O (H-Y[azaGly]GFLT-OH)	395	9790	38 nM	14000	–	–	–	–	–	–
CC(C)C[C@H](NC(=O)[C@H](CC(C)C)NC(=O)[C@H](Cc1ccccc1)NC(=O)CNC(=O)[C@@H](CO)NC(=O)[C@@H](N)Cc1ccc(O)cc1)C(=O)O	9.12	158	2.45 nM	257	–	610	–	–	–	–
CC(C)C[C@H](NC(=O)[C@H](CC(C)C)NC(=O)[C@H](Cc1ccccc1)NC(=O)CNC(=O)[C@H](NC(=O)[C@@H](N)Cc1ccc(O)cc1)[C@H](C)O)C(=O)O	2.65	38	0.41 nM	260	–	–	–	–	–	–
CC(C)CC(C)NC(=O)CNC(=O)[C@@H](COC(C)(C)C)NC(=O)[C@@H](N)Cc1ccc(O)cc1 (stereo partly specified)	39	13.7	105 nM	111	–	–	–	–	–	–
CC(C)CCNC(=O)CNC(=O)[C@@H](C)NC(=O)[C@@H](N)Cc1ccc(O)cc1	1020	10	3410 nM	323	–	–	–	–	–	–
CC(C)CC(C)NC(=O)CNC(=O)[C@@H](C)NC(=O)[C@@H](N)Cc1ccc(O)cc1 (stereo partly specified)	480	17	1050 nM	237	–	–	–	–	–	–
CC(C)CC(C)NC(=O)CNC(=O)[C@@H](CO)NC(=O)[C@@H](N)Cc1ccc(O)cc1 (stereo partly specified)	1370	43	990 nM	718	–	–	–	–	–	–
